This note sets out measurements from ChEMBL document CHEMBL1140564, “Macrocyclic ureas as potent and selective Chk1 inhibitors: an improved synthesis, kinome profiling, structure-activity relationships, and preliminary pharmacokinetics” (Bioorg Med Chem Lett, 2007).

Calls of active or inactive are those of the source. No cut-off for these calls is given here.

The target of experiment [1] is T1, Serine/threonine-protein kinase Chk1 (Homo sapiens, UniProt O14757).
T1 sequence (O14757 whole entry): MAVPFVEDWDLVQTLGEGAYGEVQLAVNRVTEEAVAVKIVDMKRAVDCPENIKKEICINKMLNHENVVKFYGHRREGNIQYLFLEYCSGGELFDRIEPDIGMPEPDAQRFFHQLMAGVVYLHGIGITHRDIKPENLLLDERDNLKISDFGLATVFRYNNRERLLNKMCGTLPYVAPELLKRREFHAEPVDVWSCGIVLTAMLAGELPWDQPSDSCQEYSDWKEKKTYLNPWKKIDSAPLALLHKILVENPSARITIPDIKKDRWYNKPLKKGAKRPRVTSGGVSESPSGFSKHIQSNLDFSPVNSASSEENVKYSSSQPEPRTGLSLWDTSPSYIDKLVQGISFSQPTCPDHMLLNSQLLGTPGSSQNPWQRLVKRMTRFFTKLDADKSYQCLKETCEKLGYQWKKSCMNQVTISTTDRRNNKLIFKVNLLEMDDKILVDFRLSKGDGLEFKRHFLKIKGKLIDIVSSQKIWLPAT
The experiment can be described thus: Inhibition of Chk1.

Experiment [2] deals with HeLa. Kind of experiment: Cytotoxicity against HeLa cells by MTS assay. It is filed as functional, cell-based. As to conditions: Homo sapiens. (In general: Tetrazolium dyes change colour on reduction, which living cells bring about.)
In experiment [3] the test system is NCI-H1299. The experiment can be described thus: Inhibition of doxorubicin-induced cell cycle arrest in H1299 cells at G2/M phase by FACS assay. Type of experiment: functional, cell-based. As to conditions: Homo sapiens. The gist of the method:
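H1299 cells treated with 500 nM doxorubicin to induce G2/M arrest, with or without inhibitor at various concentrations, up to 10 μM. Cells stained with propidium iodide and DNA content analysed by FACS. EC50 for abrogation of the Dox-induced G2/M checkpoint.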

Experiment [4] in a line: Cell cycle arrest in H1299 cells by accumulation at G2/M phase by FACS assay. Type of experiment: functional, cell-based. As to conditions: Homo sapiens, NCI-H1299. (A flow cytometer gives signals particle by particle.)

`N#Cc1ncc2nc1OCCCCOc1cc(P(=O)(O)O)c(Cl)cc1NC(=O)N2`: the IC50 (in general, the midpoint of a concentration-inhibition curve) in experiment [1] worked out at 8 nM. For the same molecule, the EC50 (commonly the midpoint of the concentration-response curve) in experiment [2] is 17.4 µM. Further, the result in experiment [3] and in experiment [4] was inactive.

`N#Cc1ncc2nc1OCCCCOc1cc(N3CCOC3=O)c(Cl)cc1NC(=O)N2` came in with an IC50 in experiment [1] of 6 nM. The EC50 in experiment [2] was more than 59.3 µM. The result in experiment [3] and in experiment [4] was inactive.

Turning to `N#Cc1ncc2nc1OCCCCOc1cc(OC(=O)N3CCC(N4CCCCC4)CC3)c(Cl)cc1NC(=O)N2`, half-maximal inhibition in experiment [1] (IC50) was put at 1 nM. Besides, the concentration giving a half-maximal response (EC50) in experiment [2] was 2.8 µM; in experiment [3], more than 10000 nM; in experiment [4] it was more than 10 µM.

Turning to `N#Cc1ncc2nc1OCCCCOc1cc(OCCCN3CCOCC3)c(Cl)cc1NC(=O)N2`, in experiment [1], the IC50 came out at 1 nM. In addition, the EC50 was 5 µM in experiment [2], more than 10000 nM in experiment [3] and more than 10 µM in experiment [4].

In experiment [1], `CCNc1cc2c(cc1Cl)NC(=O)Nc1cnc(C#N)c(n1)OCCCCO2` displayed an IC50 of 3 nM. In addition, in experiment [2], the EC50 was more than 59.3 µM. The result in experiment [3] and in experiment [4] was inactive.

With `N#Cc1ncc2nc1OC/C=C\COc1cc(OC(=O)N3CCC(N4CCCCC4)CC3)c(Cl)cc1NC(=O)N2`, in experiment [1], the IC50 stood at 1 nM. In addition, the EC50 in experiment [2] is 1.2 µM; in experiment [3] it was more than 10000 nM; in experiment [4], more than 10 µM.

`C[C@H](N)C(=O)Nc1cc2c(cc1Cl)NC(=O)Nc1cnc(C#N)c(n1)OC/C=C\CO2` came in with an IC50 in experiment [1] of 3 nM. The EC50 was more than 59.3 µM in experiment [2], 90 nM in experiment [3] and more than 10 µM in experiment [4].

In experiment [1], `N#Cc1ncc2nc1OC/C=C\COc1cc(OCCN3CCOCC3)c(Cl)cc1NC(=O)N2` came in with an IC50 of 1 nM. Also, the EC50 was 14.1 µM in experiment [2], more than 10000 nM in experiment [3] and more than 10 µM in experiment [4].

With `N#Cc1ncc2nc1OC/C=C\COc1cc(OCCCN3CCOCC3)c(Cl)cc1NC(=O)N2`, in experiment [1], the IC50 is 0.3 nM. Further, the EC50 in experiment [2] is 1.9 µM; in experiment [3], more than 10000 nM; in experiment [4], more than 10 µM.

For the molecule `N#Cc1ncc2nc1OCCCCOc1cc(O)c(Cl)cc1NC(=O)N2`, half-maximal inhibition in experiment [1] (IC50) required 0.3 nM. In experiment [2], this molecule had an EC50 of more than 59.3 µM. Also, the outcome in experiment [3] and in experiment [4] was inactive.

`COCCCOc1cc2c(cc1Cl)NC(=O)Nc1cnc(C#N)c(n1)OCCCCO2`: the midpoint of inhibition in experiment [1], the IC50, lay at 3 nM. In experiment [2], this molecule displayed an EC50 of 13.9 µM. The outcome in experiment [3] and in experiment [4] was inactive.

For `N#Cc1ncc2nc1OC/C=C\COc1cc(OCCCO)c(Cl)cc1NC(=O)N2`, in experiment [1], the IC50 was 2 nM. This molecule returned an EC50 in experiment [2] of more than 59.3 µM. The result in experiment [3] and in experiment [4] was inactive.

Regarding `N#Cc1ncc2nc1OC/C=C\COc1cc(O)c(Cl)cc1NC(=O)N2`, the IC50 in experiment [1] stood at 0.3 nM. In addition, the EC50 in experiment [2] was 45.7 µM; in experiment [3], 700 nM; in experiment [4], more than 10 µM.

Regarding `N#Cc1ncc2nc1OC/C=C\COc1cc(NCc3cncs3)c(Cl)cc1NC(=O)N2`, the IC50 in experiment [1] was 4 nM. Moreover, the EC50 in experiment [2] was 13.6 µM; in experiment [3], 200 nM; in experiment [4], more than 10 µM.

On to `N#Cc1ncc2nc1OCCCCOc1cc(NC(=O)OCCN3CCOCC3)c(Cl)cc1NC(=O)N2`, for which, in experiment [1], 3 nM corresponded to half-maximal inhibition (IC50). Besides, the figures for the EC50 in experiment [2], in experiment [3] and in experiment [4] were more than 59.3 µM, more than 10000 nM and more than 10 µM, respectively.

In experiment [1], `CNc1cc2c(cc1Cl)NC(=O)Nc1cnc(C#N)c(n1)OC/C=C\CO2` registered an IC50 of 2 nM. Moreover, the EC50 is more than 59.3 µM in experiment [2], more than 10000 nM in experiment [3] and more than 10 µM in experiment [4].

Turning to `N#Cc1ncc2nc1OC/C=C\COc1cc(NC(=O)c3ccnc(Cl)c3)c(Cl)cc1NC(=O)N2`, the IC50 in experiment [1] is 6 nM. Besides, the EC50 in experiment [2] is 5.4 µM; in experiment [3], more than 10000 nM; in experiment [4], more than 10 µM.

Consider `N#Cc1ncc2nc1OC/C=C\COc1cc(NC(=O)OCCN3CCOCC3)c(Cl)cc1NC(=O)N2`, for which half-maximal inhibition in experiment [1] (IC50) was put at 3 nM. Also, the EC50 in experiment [2] is more than 59.3 µM; in experiment [3], more than 10000 nM; in experiment [4] it was more than 10 µM.

The molecule `N#Cc1ncc2nc1OCCCCOc1cc(NC(=O)c3ccnc(Cl)c3)c(Cl)cc1NC(=O)N2` showed an IC50 in experiment [1] of 4 nM. This molecule also yielded a concentration for a half-maximal effect (EC50) in experiment [2] of more than 59.3 µM. Further, the outcome in experiment [3] and in experiment [4] was inactive.

As to `N#Cc1ncc2nc1OC/C=C\COc1cc(NC(=O)c3ccncc3)c(Cl)cc1NC(=O)N2`, inhibition in experiment [1] was half-maximal at 6 nM (IC50). The EC50 is more than 59.3 µM in experiment [2], more than 10000 nM in experiment [3] and more than 10 µM in experiment [4].

Regarding `N#Cc1ncc2nc1OCCCCOc1cc(N)c(Cl)cc1NC(=O)N2`, it took 1 nM to reach half-maximal inhibition in experiment [1] (IC50). In addition, the EC50 was 3.4 µM in experiment [2], less than 30 nM in experiment [3] and 2.6 µM in experiment [4].

Turning to `CN(C)c1cc2c(cc1Cl)NC(=O)Nc1cnc(C#N)c(n1)OCCCCO2`, half-maximal inhibition in experiment [1] (IC50) was put at 2 nM. Besides, the EC50 in experiment [2] was 54.5 µM; in experiment [3] it was 540 nM; in experiment [4] it was more than 10 µM.

Take `N#Cc1ncc2nc1OCCCCOc1cc(OCCO)c(Cl)cc1NC(=O)N2`: it took 8 nM to reach half-maximal inhibition in experiment [1] (IC50). In addition, the EC50 in experiment [2] was more than 59.3 µM; in experiment [3], 3200 nM; in experiment [4], more than 10 µM.

In experiment [1], `CNc1cc2c(cc1Cl)NC(=O)Nc1cnc(C#N)c(n1)OCCCCO2` registered an IC50 of 2 nM. Further, the values for the EC50 in experiment [2], in experiment [3] and in experiment [4] were more than 59.3 µM, more than 10000 nM and more than 10 µM, respectively.

Regarding `N#Cc1ncc2nc1OCCCCOc1cc(NC(=O)c3ccncc3)c(Cl)cc1NC(=O)N2`, in experiment [1], the IC50 was determined as 4 nM. Also, a half-maximal effect in experiment [2] (EC50) was put at 24.3 µM. The outcome in experiment [3] and in experiment [4] was inactive.

On to `CCN(CC)c1cc2c(cc1Cl)NC(=O)Nc1cnc(C#N)c(n1)OCCCCO2`, for which, in experiment [1], the half-inhibitory concentration (IC50) was 23 nM. The figures for the EC50 in experiment [2], in experiment [3] and in experiment [4] were more than 59.3 µM, more than 10000 nM and more than 10 µM, respectively.

`N#Cc1ncc2nc1OC/C=C\COc1cc(OCCO)c(Cl)cc1NC(=O)N2`: in experiment [1], 1 nM corresponded to half-maximal inhibition (IC50). Moreover, the EC50 is more than 59.3 µM in experiment [2], 1900 nM in experiment [3] and more than 10 µM in experiment [4].

On to `N#Cc1ncc2nc1OC/C=C\COc1cc(NCCO)c(Cl)cc1NC(=O)N2`, for which the IC50 in experiment [1] was 2 nM. Further, the EC50 in experiment [2] is more than 59.3 µM; in experiment [3], 1300 nM; in experiment [4], more than 10 µM.

On to `N#Cc1ncc2nc1OC/C=C\COc1cc(N)c(Cl)cc1NC(=O)N2`, for which the midpoint of inhibition in experiment [1], the IC50, lay at 0.3 nM. Further, the EC50 in experiment [2] is more than 59.3 µM; in experiment [3] it was less than 30 nM; in experiment [4], more than 10 µM.

For `N#Cc1ncc2nc1OCCCCOc1cc(OCCCO)c(Cl)cc1NC(=O)N2`, in experiment [1], the IC50 was 1 nM. For the same molecule, the EC50 in experiment [2] was more than 59.3 µM; in experiment [3] it was 2500 nM; in experiment [4], more than 10 µM.

Molecule `N#Cc1ncc2nc1OC/C=C\COc1cc(N(CCO)CCO)c(Cl)cc1NC(=O)N2` showed an IC50 in experiment [1] of 1 nM. In experiment [2], the EC50 came out at 34.1 µM. Further, the outcome in experiment [3] and in experiment [4] was inactive.
